From ChEMBL document CHEMBL3046066, “Synthesis of new fluorinated Tebufenpyrad analogs with acaricidal activity through regioselective pyrazole formation” (2008)
Activity calls are given as the source filed them. No cut-off for these calls is given here.

How the values were obtained:
Tetranychus urticae [1] = assay: Acaricidal activity against Tetranychus urticae (two-spotted spider mite) assessed as mortality at 5 g/L measured after 4 days; format: functional; details: 96 h
Method in brief: (§1)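 Each compound was applied as a solution, with active-principle concentration in the assay of 5 g/L (preliminary screen) or 0.16 g/L. Adulticide effect (% adult mortality) and fertility inhibition (%) were scored 24 h, 4 days and 6 days after application.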

Tetranychus urticae [2] = assay: Acaricidal activity against Tetranychus urticae (two-spotted spider mite) assessed as fertility inhibition at 0.16 g/L measured after 6 days; format: functional; details: 144 h; method in brief: as §1
Tetranychus urticae [3] = assay: Acaricidal activity against Tetranychus urticae (two-spotted spider mite) assessed as fertility inhibition at 5 g/L measured after 24 hr; format: functional; method in brief: as §1
Tetranychus urticae [4] = assay: Acaricidal activity against Tetranychus urticae (two-spotted spider mite) assessed as fertility inhibition at 5 g/L measured after 6 days; format: functional; details: 144 h; method in brief: as §1
Tetranychus urticae [5] = assay: Acaricidal activity against Tetranychus urticae (two-spotted spider mite) assessed as fertility inhibition at 0.16 g/L measured after 24 hr; format: functional; method in brief: as §1
Tetranychus urticae [6] = assay: Acaricidal activity against Tetranychus urticae (two-spotted spider mite) assessed as mortality at 0.16 g/L measured after 24 hr; format: functional; method in brief: as §1
Tetranychus urticae [7] = assay: Acaricidal activity against Tetranychus urticae (two-spotted spider mite) assessed as fertility inhibition at 5 g/L measured after 4 days; format: functional; details: 96 h; method in brief: as §1
Tetranychus urticae [8] = assay: Acaricidal activity against Tetranychus urticae (two-spotted spider mite) assessed as mortality at 0.16 g/L measured after 4 days; format: functional; details: 96 h; method in brief: as §1
Tetranychus urticae [9] = assay: Acaricidal activity against Tetranychus urticae (two-spotted spider mite) assessed as mortality at 5 g/L measured after 6 days; format: functional; details: 144 h; method in brief: as §1
Tetranychus urticae [10] = assay: Acaricidal activity against Tetranychus urticae (two-spotted spider mite) assessed as mortality at 0.16 g/L measured after 6 days; format: functional; details: 144 h; method in brief: as §1
Tetranychus urticae [11] = assay: Acaricidal activity against Tetranychus urticae (two-spotted spider mite) assessed as mortality at 5 g/L measured after 24 hr; format: functional; method in brief: as §1
Tetranychus urticae [12] = assay: Acaricidal activity against Tetranychus urticae (two-spotted spider mite) assessed as fertility inhibition at 0.16 g/L measured after 4 days; format: functional; details: 96 h; method in brief: as §1
Tetranychus urticae [13] = assay: Acaricidal activity against Tetranychus urticae (two-spotted spider mite) assessed as mortality at 1.5 g/L measured first 4 days; format: functional, organism-based
Method in brief: (§2)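 Solutions at 1.50, 0.67 and 0.16 g/L were applied for a lower-concentration follow-up to the 5 g/L screen. Adult mortality (%) was scored over time after application, including within the first 24 h.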

Tetranychus urticae [14] = assay: Acaricidal activity against Tetranychus urticae (two-spotted spider mite) assessed as mortality at 1.5 g/L measured within 24 hr; format: functional; method in brief: as §2
Tetranychus urticae [15] = assay: Acaricidal activity against Tetranychus urticae (two-spotted spider mite) assessed as mortality at 0.67 g/L measured within 24 hr; format: functional; method in brief: as §2

Question: Which results are given for `Cn1nc(CC(F)F)cc1C(=O)NCc1ccc(C(C)(C)C)cc1`?
Answer: mortality at 5000 µg/mL (Tetranychus urticae [1]): 100%; inhibition at 160 µg/mL (Tetranychus urticae [2]): 98%; inhibition at 5000 µg/mL (Tetranychus urticae [3]): 100%; inhibition at 5000 µg/mL (Tetranychus urticae [4]): 100%; inhibition at 160 µg/mL (Tetranychus urticae [5]): 96%; mortality at 160 µg/mL (Tetranychus urticae [6]): 59%; inhibition at 5000 µg/mL (Tetranychus urticae [7]): 100%; mortality at 160 µg/mL (Tetranychus urticae [8]): 14%; mortality at 5000 µg/mL (Tetranychus urticae [9]): 100%; mortality at 160 µg/mL (Tetranychus urticae [10]): 10%; mortality at 5000 µg/mL (Tetranychus urticae [11]): 100%; inhibition at 160 µg/mL (Tetranychus urticae [12]): 100%

Question: Which results are given for `CCc1nn(C)c(C(=O)NCc2ccc(C(C)(C)C)cc2)c1Cl` [TEBUFENPYRAD]?
Answer: mortality at 5000 µg/mL (Tetranychus urticae [1]): 100%; inhibition at 160 µg/mL (Tetranychus urticae [2]): 100%; inhibition at 5000 µg/mL (Tetranychus urticae [3]): 100%; inhibition at 5000 µg/mL (Tetranychus urticae [4]): 100%; inhibition at 160 µg/mL (Tetranychus urticae [5]): 84%; mortality at 160 µg/mL (Tetranychus urticae [6]): 92%; inhibition at 5000 µg/mL (Tetranychus urticae [7]): 100%; mortality at 160 µg/mL (Tetranychus urticae [8]): 100%; mortality at 5000 µg/mL (Tetranychus urticae [9]): 100%; mortality at 160 µg/mL (Tetranychus urticae [10]): 100%; mortality at 5000 µg/mL (Tetranychus urticae [11]): 100%; inhibition at 160 µg/mL (Tetranychus urticae [12]): 100%

Question: Which results are given for `CC(F)c1nn(C)c(C(=O)NCc2ccc(C(C)(C)C)cc2)c1Cl` (stereo not given)?
Answer: mortality at 5000 µg/mL (Tetranychus urticae [1]): 75%; inhibition at 160 µg/mL (Tetranychus urticae [2]): 96%; inhibition at 5000 µg/mL (Tetranychus urticae [3]): 100%; inhibition at 5000 µg/mL (Tetranychus urticae [4]): 100%; inhibition at 160 µg/mL (Tetranychus urticae [5]): 95%; mortality at 160 µg/mL (Tetranychus urticae [6]): 48%; inhibition at 5000 µg/mL (Tetranychus urticae [7]): 100%; mortality at 160 µg/mL (Tetranychus urticae [8]): 44%; mortality at 5000 µg/mL (Tetranychus urticae [9]): 100%; mortality at 160 µg/mL (Tetranychus urticae [10]): 66%; mortality at 5000 µg/mL (Tetranychus urticae [11]): 70%; inhibition at 160 µg/mL (Tetranychus urticae [12]): 95%; Activity (Tetranychus urticae [13]): Active

Question: How did the mortality at 5000 µg/mL (Tetranychus urticae [1]) turn out when `CC(F)c1cc(C(=O)NCc2ccc(C(C)(C)C)cc2)n(C)n1` (stereo not given) was run?
Answer: 70%

Question: And the inhibition at 160 µg/mL (Tetranychus urticae [2])?
Answer: 94%

Question: And the inhibition at 5000 µg/mL (Tetranychus urticae [3])?
Answer: 100%

Question: And the inhibition at 5000 µg/mL (Tetranychus urticae [4])?
Answer: 100%

Question: And the inhibition at 160 µg/mL (Tetranychus urticae [5])?
Answer: 68%

Question: And the mortality at 160 µg/mL (Tetranychus urticae [6])?
Answer: 16%

Question: And the inhibition at 5000 µg/mL (Tetranychus urticae [7])?
Answer: 96%

Question: What about the mortality at 160 µg/mL (Tetranychus urticae [8]) of the same compound?
Answer: 10%

Question: And the mortality at 5000 µg/mL (Tetranychus urticae [9])?
Answer: 80%

Question: And the mortality at 160 µg/mL (Tetranychus urticae [10])?
Answer: 10%

Question: What about the mortality at 5000 µg/mL (Tetranychus urticae [11]) of the same compound?
Answer: 70%

Question: And the inhibition at 160 µg/mL (Tetranychus urticae [12])?
Answer: 91%

Question: `Cn1nc(CC(F)F)c(Cl)c1C(=O)NCc1ccc(C(C)(C)C)cc1` was tested. Which mortality at 5000 µg/mL (Tetranychus urticae [1]) did it give?
Answer: 100%

Question: What about the inhibition at 160 µg/mL (Tetranychus urticae [2]) of the same compound?
Answer: 100%

Question: And the inhibition at 5000 µg/mL (Tetranychus urticae [3])?
Answer: 100%

Question: What about the inhibition at 5000 µg/mL (Tetranychus urticae [4]) of the same compound?
Answer: 100%

Question: And the inhibition at 160 µg/mL (Tetranychus urticae [5])?
Answer: 100%

Question: And the mortality at 160 µg/mL (Tetranychus urticae [6])?
Answer: 80%

Question: What about the inhibition at 5000 µg/mL (Tetranychus urticae [7]) of the same compound?
Answer: 100%

Question: And the mortality at 160 µg/mL (Tetranychus urticae [8])?
Answer: 71%

Question: And the mortality at 5000 µg/mL (Tetranychus urticae [9])?
Answer: 100%

Question: And the mortality at 160 µg/mL (Tetranychus urticae [10])?
Answer: 75%

Question: What about the mortality at 5000 µg/mL (Tetranychus urticae [11]) of the same compound?
Answer: 100%

Question: What about the mortality at 1500 µg/mL (Tetranychus urticae [14]) of the same compound?
Answer: 100%

Question: What about the inhibition at 160 µg/mL (Tetranychus urticae [12]) of the same compound?
Answer: 100%

Question: What about the Activity (Tetranychus urticae [13]) of the same compound?
Answer: Active

Question: What does the source list for `Cn1nc(C(F)C(F)(F)F)c(Cl)c1C(=O)NCc1ccc(C(C)(C)C)cc1` (stereo not given)?
Answer: mortality at 5000 µg/mL (Tetranychus urticae [1]): 10%; inhibition at 5000 µg/mL (Tetranychus urticae [3]): 53%; inhibition at 5000 µg/mL (Tetranychus urticae [4]): 65%; inhibition at 5000 µg/mL (Tetranychus urticae [7]): 60%; mortality at 5000 µg/mL (Tetranychus urticae [9]): 60%; mortality at 5000 µg/mL (Tetranychus urticae [11]): 10%

Question: For `Cn1nc(CC(F)(F)F)c(Cl)c1C(=O)NCc1ccc(C(C)(C)C)cc1`, which mortality at 5000 µg/mL (Tetranychus urticae [1]) is on record?
Answer: 30%

Question: What about the inhibition at 5000 µg/mL (Tetranychus urticae [3]) of the same compound?
Answer: 97%

Question: What about the inhibition at 5000 µg/mL (Tetranychus urticae [4]) of the same compound?
Answer: 98%

Question: What about the inhibition at 5000 µg/mL (Tetranychus urticae [7]) of the same compound?
Answer: 98%

Question: What about the mortality at 5000 µg/mL (Tetranychus urticae [9]) of the same compound?
Answer: 70%

Question: And the mortality at 5000 µg/mL (Tetranychus urticae [11])?
Answer: 25%

Question: Which results are given for `Cn1nc(CCF)c(Cl)c1C(=O)NCc1ccc(C(C)(C)C)cc1`?
Answer: mortality at 5000 µg/mL (Tetranychus urticae [1]): 100%; inhibition at 160 µg/mL (Tetranychus urticae [2]): 100%; inhibition at 5000 µg/mL (Tetranychus urticae [3]): 100%; inhibition at 5000 µg/mL (Tetranychus urticae [4]): 100%; inhibition at 160 µg/mL (Tetranychus urticae [5]): 100%; mortality at 160 µg/mL (Tetranychus urticae [6]): 96%; inhibition at 5000 µg/mL (Tetranychus urticae [7]): 100%; mortality at 160 µg/mL (Tetranychus urticae [8]): 100%; mortality at 5000 µg/mL (Tetranychus urticae [9]): 100%; mortality at 160 µg/mL (Tetranychus urticae [10]): 100%; mortality at 670 µg/mL (Tetranychus urticae [15]): 96%; mortality at 5000 µg/mL (Tetranychus urticae [11]): 100%; mortality at 1500 µg/mL (Tetranychus urticae [14]): 100%; inhibition at 160 µg/mL (Tetranychus urticae [12]): 100%; Activity (Tetranychus urticae [13]): Active
